m-calpain inh: inhibitors of pig calpain II, primary screen, biochemical, fluorogenic peptide substrate, 1536-well; 220,000 tested, 0.37% active; inhibition, % at 16 µM; purified calpain II, 30 min; AID 1236, 2008;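 active = inhibition above about 50%, limit read from the data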
Cl transport mod: KCC2 cotransporter modulators, thallium flux, primary screen, cell-based, HEK293 KCC2, FluoZin-2 fluorescence, MLSMR; 190,000 tested, 2.2% active; B-score of Tl+ flux slope (higher = more flux/activation; lower = inhibition) at 10 µM; AID 1456, 2008; Solute carrier family 12 member 5 (Homo sapiens), Q9H2X9; KCC2 cells, thallium flux FluoZin-2 fluorescence;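 active = thallium flux slope and its plate-corrected score both differing from the plate sample mean at a set confidence after two filtering rounds, in either direction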;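 also: slope of fluorescence scaled to starting intensity during 10 to 20 s after thallium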
PKD1 inh: inhibitors of human PKD1 kinase, biochemical, fluorescence polarization; Serine/threonine-protein kinase D1 (Homo sapiens), Q15139; PKD1 kinase fluorescence polarization assay; inhibition, % (concentration not given with the values); 200,000 tested, 0.056% active; AID 797, 2007; in the data active = inhibition above about 50%
Arbovirus inh: antivirals against arbovirus infection, primary screen, cell-based, full library, 10K replicate subset; arbovirus infection cell-based antiviral screen; 200,000 tested, 0.37% active; inhibition, % at 10 µM; in the data active = inhibition above about 30%
Mdm2 ligase inh: MDM2-luciferase reporter signal enhancers, primary screen, MDM2 E3 ligase inhibitor project, cell-based, luminescence, 1536-well. E3 ubiquitin-protein ligase Mdm2 (Homo sapiens), Q00987. cell-based MDM2 ubiquitination luciferase reporter, 2 h; 0 = plate control, 100 = twice control, blank-subtracted. signal enhancement, % at 5 µM. 210,000 tested, 0.11% active;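 active = signal enhancement of 30% or more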;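 also: luminescence tracks abundance of the self-degrading MDM2-luciferase fusion protein; higher signal means inhibition of MDM2 E3 ligase activity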
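system = mammalian cells stably expressing self-ubiquitinating, self-degrading MDM2 E3–luciferase fusion | quantity = 2000 cells per well seeded | incubation = 4 h cell settling then 2 h compound exposure, 37 °C | signal = SteadyLite luminescence, 15 min reagent step | benchmarks = plate control and blank wells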
ROMK mod: ROMK potassium channel modulators, primary screen, cell-based, thallium flux, MLSMR library | ATP-sensitive inward rectifier potassium channel 1 (Homo sapiens), P48048 | Tet-inducible ROMK, thallium flux fluorescence; actives lie on both sides | B-score at 10 µM | 130,000 tested, 2% active;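 active = signal ratio slope over the read window, or its plate-corrected B-score, at least 3 SD from the plate mean, either direction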;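 also: B-score of the F/F0 ratio slope over 7 to 12 s after thallium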
Target sequence (P48048 whole entry, looked up): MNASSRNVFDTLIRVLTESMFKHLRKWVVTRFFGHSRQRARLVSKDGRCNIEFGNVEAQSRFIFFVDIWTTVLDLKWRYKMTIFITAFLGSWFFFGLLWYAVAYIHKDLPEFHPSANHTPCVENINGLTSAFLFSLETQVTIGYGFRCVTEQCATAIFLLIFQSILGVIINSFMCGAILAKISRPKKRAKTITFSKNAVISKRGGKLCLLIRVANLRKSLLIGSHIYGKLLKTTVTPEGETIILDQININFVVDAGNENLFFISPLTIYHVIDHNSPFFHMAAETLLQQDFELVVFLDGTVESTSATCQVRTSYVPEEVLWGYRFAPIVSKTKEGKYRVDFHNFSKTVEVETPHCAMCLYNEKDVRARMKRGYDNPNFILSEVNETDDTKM
KCC2 sec1: KCC2 modulators in sodium-free buffer, confirmation, cell-based, HEK293 KCC2, thallium flux, secondary assay; shares compounds with Cl transport mod; FluoZin2 fluorescence; active compounds read high; normalised thallium flux (F/F0 slope) at 10 µM; 3,700 tested, 15% active; AID 1713, 2009;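 active = thallium flux slope above the same plate's solvent-only control mean plus 3 SD; inconclusive = the two replicate wells disagree; inactive = no significant difference from solvent-only control wells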
KCC2 bumet counter: thallium flux persisting under bumetanide in KCC2 cells, confirmation, counter-screen for KCC2 modulator project, cell-based, HEK293 KCC2, FluoZin2, secondary assay 3. shares compounds with Cl transport mod. HEK293-KCC2 + bumetanide/ouabain; active compounds read high. normalized thallium flux at 10 µM. 3,700 tested, 49% active. AID 1714, 2009;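 active = thallium entry rate above the same plate's blocked-transporter control wells by more than 3 SD; inconclusive = the two repeat wells disagree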;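 also: raw slope of fluorescence over initial fluorescence between 10 and 20 s after thallium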
KCC2 secondary2: KCC2 modulators without ouabain present, confirmation, cell-based, HEK293 KCC2, thallium flux, FluoZin2, secondary assay 2; thallium flux FluoZin2 fluorescence; actives lie on both sides; F/F0 rise rate, 10–20 s post-thallium; normalized thallium flux at 10 µM; AID 1715, 2009; 3,700 tested, 23% active; shares compounds with Cl transport mod;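 active = thallium flux slope more than 3 SD above or below the plate's solvent-only control mean, mostly below; inconclusive = the two repeat wells disagreed; inactive = no significant shift from solvent-only controls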
HEK counter1: thallium flux modulation in parental HEK cells, confirmation, counter-screen for KCC2 modulator project, cell-based, counterscreen 1; 3,700 tested, 46% active; shares compounds with Cl transport mod; thallium flux rate (normalised fluorescence) at 10 µM; AID 1716, 2009; HEK293 parental cells, thallium flux FluoZin2, ouabain; baseline-ratio fluorescence slope, 10–20 s after thallium;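 active = thallium flux rate significantly above the same plate's solvent-only control wells, beyond their mean plus 3 SD; inconclusive = the two replicate wells gave conflicting results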
KCC2 ouabain: KCC2 inhibitors and activators, ouabain retest, confirmation, HEK-KCC2 cells; shares compounds with Cl transport mod; 3,700 tested, 48% active; HEK293-KCC2, thallium flux FluoZin2 fluorescence; bidirectional: low = inhibitor, high = activator; raw Tl+ flux slope (below DMSO = inhibition, above = activation) at 10 µM;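 active = thallium flux slope beyond 3 SD from same-plate DMSO control mean in most replicates, usually higher, sometimes lower; inconclusive = repeat tests gave conflicting results; inactive = no significant difference from controls in most replicates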;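 also: slope of initial-normalized fluorescence between seconds 10 and 20 after thallium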
HEK counter2: native HEK Tl+ uptake effects, second counter-screen – HEK cells, counterscreen 2, counter-screen for KCC2 modulator project, confirmation; shares compounds with Cl transport mod; HEK293 parental, thallium flux FluoZin-2 fluorescence slope; thallium flux slope at 10 µM; 3,700 tested, 33% active;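 active = thallium flux slope above the same plate's solvent-control mean plus 3 SD in both duplicate wells; inconclusive = duplicate wells that disagreed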;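 also: run without ouabain in cells lacking the KCC2 cotransporter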
Large screens that a line does not name were inactive (follow-up assays come after a bar, where shown). Only some compounds are listed: those with a hit (about 3.7% of all), similar ones and a draw of the others.

Cc1ccc(NC(=O)Nc2ccc(C(=O)N3CCOCC3)cc2)cc1	none (no result: Cl transport mod)
O=C(Nc1cccc(C(=O)N2CCN(Cc3ccccc3)CC2)c1)c1ccccc1	none (no result: ROMK mod)
COC(=O)c1c(NS(=O)(=O)c2ccc3ccccc3c2)sc2c1CCCC2	Cl transport mod 26.9 | KCC2 sec1 inactive | KCC2 bumet counter 0.0645 | KCC2 secondary2 0.0585 | HEK counter1 0.0571 | KCC2 ouabain 0.0571 | HEK counter2 0.0389
Cc1cc(/C=C2\SC(=S)NC2=O)c(C)n1-c1ccccc1	Cl transport mod 24 (no result: PKD1 inh, Arbovirus inh, ROMK mod) | KCC2 sec1 inactive | KCC2 bumet counter 0.047 | KCC2 secondary2 inactive | HEK counter1 0.029 | KCC2 ouabain inconclusive | HEK counter2 0.013
COC(=O)C(NC(C)=O)(Nc1sc2c(c1C(N)=O)CCCC2)C(F)(F)F (stereo unspecified)	none (no result: Cl transport mod) | KCC2 sec1 inactive | KCC2 bumet counter inactive | KCC2 secondary2 inactive | HEK counter1 inactive | KCC2 ouabain inactive | HEK counter2 inactive
COc1ccc(S(=O)(=O)N(CCC(=O)O)Cc2ccccc2)cc1	Cl transport mod -3.7 | KCC2 sec1 inactive | KCC2 bumet counter inactive | KCC2 secondary2 0.022 | HEK counter1 inactive | KCC2 ouabain 0.015 | HEK counter2 inactive
S=c1[nH]cc(Cc2ccccc2)s1	Cl transport mod 40 | KCC2 sec1 0.0263 | KCC2 bumet counter 0.117 | KCC2 secondary2 inactive | HEK counter1 0.0345 | KCC2 ouabain 0.0684 | HEK counter2 0.0207
O=C(Nc1cccc(Br)c1)c1ccc(OC2CSC2)cc1	none
Cc1cccc(C)c1NC(=O)/C(C#N)=C/c1cccs1	none (no result: ROMK mod)
O=[N+]([O-])c1ccccc1NC1CCN(Cc2ccccc2)CC1	none (no result: PKD1 inh, Arbovirus inh)
CC1CCCC/C1=N\NC(=S)Nc1ccccc1 (stereo unspecified)	Cl transport mod 9.47 | KCC2 sec1 0.0132 | KCC2 bumet counter 0.0525 | KCC2 secondary2 inactive | HEK counter1 0.0188 | KCC2 ouabain 0.0478 | HEK counter2 0.013
CCCc1nnc(SCC(=O)N2CCOCC2)n1CCCOC	Cl transport mod 8 (no result: ROMK mod) | KCC2 sec1 inactive | KCC2 bumet counter inactive | KCC2 secondary2 inactive | HEK counter1 inactive | KCC2 ouabain inactive | HEK counter2 inactive
CCOC(=O)c1ccccc1NC1OC(=O)c2ccccc21 (stereo unspecified)	Cl transport mod -3.9 | KCC2 sec1 inconclusive | KCC2 bumet counter inactive | KCC2 secondary2 inactive | HEK counter1 inconclusive | KCC2 ouabain inactive | HEK counter2 inconclusive
O=C(COc1cccc2cccnc12)Nc1ccccc1N1CCOCC1	Cl transport mod -5.6 | KCC2 sec1 inconclusive | KCC2 bumet counter inactive | KCC2 secondary2 inactive | HEK counter1 0.005 | KCC2 ouabain inactive | HEK counter2 inconclusive
COCCCNC(=O)CN(CCc1ccccc1)S(=O)(=O)c1ccc(C)cc1	none
Cc1cc(C)c(NC(=O)CN(c2ccccc2)S(=O)(=O)N(C)C)c(C)c1	Cl transport mod 5.2 | KCC2 sec1 inactive | KCC2 bumet counter inactive | KCC2 secondary2 inactive | HEK counter1 inactive | KCC2 ouabain inactive | HEK counter2 inactive
COc1cc(C(=O)Nc2cccc3cccnc23)cc(OC)c1OC	none (no result: ROMK mod)
NC(=O)c1nnsc1Sc1c(C(N)=O)nnn1-c1cccc(N)c1	none
CC1CC(O)C(C)CN1 (stereo unspecified)	none (no result: PKD1 inh, Arbovirus inh, ROMK mod)
Cc1ccc(Cn2c(=S)[nH]c3ccc(N4CCOCC4)cc3c2=O)o1	Cl transport mod 13.9 (no result: ROMK mod) | KCC2 sec1 inactive | KCC2 bumet counter 0.00977 | KCC2 secondary2 inactive | HEK counter1 inconclusive | KCC2 ouabain inactive | HEK counter2 inactive
CC1Cc2ccccc2N1C(=O)c1ccc(N2CCCCC2)c([N+](=O)[O-])c1 (stereo unspecified)	Cl transport mod -4.7 (no result: ROMK mod) | KCC2 sec1 inactive | KCC2 bumet counter inconclusive | KCC2 secondary2 inconclusive | HEK counter1 inactive | KCC2 ouabain 0.013 | HEK counter2 inactive
O=C(O)CC1(CC(=O)Nc2ccc3sccc3c2)CCCCC1	none (no result: PKD1 inh, Arbovirus inh, ROMK mod)
Cc1nn(Cc2ccccc2)c(Cl)c1C(=O)OC(C)C#N (stereo unspecified)	none
CC1=NN(c2nc3ccccc3s2)C(O)(C(F)(F)F)C1 (stereo unspecified)	Cl transport mod 5.8 (no result: PKD1 inh, Arbovirus inh) | KCC2 sec1 inactive | KCC2 bumet counter 0.011 | KCC2 secondary2 inactive | HEK counter1 0.012 | KCC2 ouabain inconclusive | HEK counter2 0.013
COc1ccccc1NC(=O)C(=O)/C=C(\O)c1ccccc1	Cl transport mod 73 (no result: PKD1 inh, Arbovirus inh, ROMK mod) | KCC2 sec1 inconclusive | KCC2 bumet counter 0.088 | KCC2 secondary2 0.062 | HEK counter1 0.052 | KCC2 ouabain 0.064 | HEK counter2 0.041
O=C(N/N=C/c1ccccc1C(=O)O)c1ccccc1Br	none
O=C(CN1C(=O)C2CCCCC2C1=O)Nc1nc(-c2ccccn2)cs1 (stereo unspecified)	none (no result: Cl transport mod) | KCC2 sec1 inactive | KCC2 bumet counter 0.007 | KCC2 secondary2 inactive | HEK counter1 inactive | KCC2 ouabain inactive | HEK counter2 inactive
